In ChEMBL document CHEMBL1129316, “Inhibitors of human immunodeficiency virus type 1 protease containing 2-aminobenzyl-substituted 4-amino-3-hydroxy-5-phenylpentanoic acid: synthesis, activity, and oral bioavailability” (J Med Chem, 1996):
In brackets after ≈: the same amount, converted by molar mass.

Tests used:
[1] = Oral Bioavailability was measured as area-under-curve(AUC) value at dose 125 mg/kg; assay type: ADME, organism-based; conditions: in vivo
How it was run: (§1)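 Female Balb/c mice, fasted 24 h before and during the study, water ad libitum. Dosed by oral gavage at 125 mg/kg in a liquid formulation. Heparinized whole blood sampled at various times, methanol-extracted, cleaned on sulfobenzyl SPE, then RP-C18 HPLC with UV at 200 nm against an internal standard. Cmax taken as observed; AUC calculated. Detection limit 0.1 µM.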

[2] = Oral Bioavailability was measured as Maximal observed concentration (Cmax) value at dose 125 mg/kg; assay type: ADME, organism-based; parameters: dose 125 mg/kg, route oral; conditions: in vivo; how it was run: as §1
[3] = Solubility (phosphate-buffered saline, pH =7.4); assay type: physicochemical; conditions: read-out: S
How it was run: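 About 1 mg of lyophilized amorphous inhibitor in 1 mL PBS (pH 7.4), vortexed 1 min and sonicated 30 min at 37 °C. Filtered, then centrifuged at 100 000 rpm for 30 min. Supernatant run on RP-C18 HPLC (10 mM NH4OAc/CH3CN 50/50, UV 210 nm) and quantified by external standard. Minimum detectable 0.1 µg/mL.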

[4] = test system: Human immunodeficiency virus 1; experiment: Antiviral activity against HIV-1, IIIB, in MT-4 Cells; assay type: functional, organism-based; conditions: Human immunodeficiency virus 1, MT4
How it was run: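 HIV-1 strain IIIB-induced cytopathic effect in HTLV-I-transformed MT4 cells. Virus adsorbed to cells at 1 × 10⁶ cells/mL, 37 °C, 1 h. Compounds added postadsorption, final 1 × 10⁵ cells/mL. Inoculum set to kill 90% of cells in 5 days. Mock-infected and compound-only controls run. DMSO ≤0.3%, medium with 10% FBS. Viability read by MTT after 5 days. Mean of repeat determinations.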

[5] = biological target: Human immunodeficiency virus type 1 protease (Human immunodeficiency virus 1, UniProt Q72874); experiment: Binding affinity against HIV-1 protease
How it was run: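 Recombinant HIV-1 PR expressed in E. coli JM105 and purified to homogeneity. Enzyme incubated at 37 °C in 0.1 M MES, 0.37 M NaCl, 4 mM EDTA, pH 6.25, with 280 µM chromogenic nonapeptide substrate (pNph). Initial rates taken from the absorbance decrease at 298 nm. IC50 fitted, then Ki = (IC50 − Et/2)/(1 + S/Km). Mean of two determinations; DMSO ≤5%.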

[6] = test system: MT4; experiment: Antiviral Activity against HIV-1, IIIB, in MT-4 Cells; d indicates no activity at 10 uM; assay type: functional, cell-based, Homo sapiens
How it was run: (§2)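 MT4 cells infected with HIV-1 IIIB; virus adsorbed at 1 × 10⁶ cells/mL, 37 °C, 1 h, then plated at 1 × 10⁵ cells/mL with compound added postadsorption. Inoculum set to kill 90% of cells in 5 days. Incubated 5 days; viability of infected and mock-infected cells by MTT, read spectrophotometrically. Medium with 10% FBS; DMSO ≤0.3%. Values given as mean ± SD, n in parentheses.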

[7] = test system: MT4; experiment: Antiviral Activity against HIV-1, IIIB, in MT-4 Cells; d indicates no activity at 3 uM; assay type: functional, cell-based, Homo sapiens; how it was run: as §2

| SMILES | AUC [1] | Cmax [2] | solubility [3] | IC50 [4] | Ki [5] | IC50 [6] | IC50 [7] |
| --- | --- | --- | --- | --- | --- | --- | --- |
| COc1ccc(CN[C@@H](C(=O)N[C@H]2c3ccccc3CC2O)[C@H](O)[C@H](Cc2ccccc2)NC(=O)[C@@H](NC(=O)OCc2ccccc2)C(C)C)cc1 (stereo partly specified) | 137 µM·h | 12300 nM | 2.9 µM (≈ 2.06 µg/mL) | 344 nM | 8.1 nM | – | – |
| COc1ccc(CN[C@@H](C(=O)NC2c3ccccc3C[C@H]2O)[C@H](O)[C@H](Cc2ccccc2)NC(=O)[C@@H](NC(=O)CSc2nncn2C)C(C)(C)C)cc1 (stereo partly specified) | 1.6 µM·h | 700 nM | 260 µM (≈ 193 µg/mL) | 190 nM | 5.8 nM | – | – |
| CC(C)(C)OC(=O)N[C@@H](Cc1ccccc1)[C@@H](O)[C@@H](NCc1ccc(CNC(=O)Nc2ccccc2)cc1)C(=O)N[C@@H]1c2ccccc2C[C@H]1O | – | – | – | – | 33 nM | No activity | – |
| COc1ccc(CN[C@@H](C(=O)NC2c3ccccc3C[C@H]2O)[C@H](O)[C@H](Cc2ccccc2)NC(=O)[C@@H](NC(=O)CSc2nnn(C)n2)C(C)(C)C)cc1 (stereo partly specified) | 7.4 µM·h | 2800 nM | 78 µM (≈ 58.1 µg/mL) | 180 nM | 12 nM | – | – |
| COc1ccc(CN[C@@H](C(=O)NC(C(=O)NCc2nc3ccccc3[nH]2)C(C)C)[C@H](O)[C@H](Cc2ccccc2)NC(=O)OC(C)(C)C)cc1 (stereo partly specified) | 127 µM·h | 9100 nM | 9 µM (≈ 6.06 µg/mL) | 510 nM | 7.7 nM | – | – |
| CC(C)(C)OC(=O)N[C@@H](Cc1ccccc1)[C@@H](O)[C@@H](NCc1ccc(CNC(=O)OCc2ccccc2)cc1)C(=O)N[C@H]1c2ccccc2C[C@H]1O | – | – | – | – | – | No activity | – |
| COc1ccc(CN[C@@H](C(=O)NC2c3ccccc3C[C@H]2O)[C@H](O)[C@H](Cc2ccccc2)NC(=O)[C@@H](NC(=O)/C=C/c2ccc(OC)cc2O)C(C)(C)C)cc1 (stereo partly specified) | – | – | – | 238 nM | 18 nM | – | – |
| CC(C)(C)OC(=O)N[C@@H](Cc1ccccc1)[C@@H](O)[C@@H](NCc1ccc(OCCN2CCOCC2)cc1)C(=O)N[C@@H]1c2ccccc2C[C@H]1O | – | – | – | – | 130 nM | No activity | – |
| CCOc1ccc(CN[C@@H](C(=O)N[C@@H]2c3ccccc3C[C@H]2O)[C@H](O)[C@H](Cc2ccccc2)NC(=O)OC(C)(C)C)cc1 | – | – | – | – | 92 nM | No activity | – |
| CC(C)(C)OC(=O)N[C@@H](Cc1ccccc1)[C@@H](O)[C@@H](NCc1ccc(OCCO)cc1)C(=O)N[C@@H]1c2ccccc2C[C@H]1O | – | – | – | 4000 nM | 80 nM | – | – |
| CC(C)(C)OC(=O)N[C@@H](Cc1ccccc1)[C@@H](O)[C@@H](NCc1ccccc1)C(=O)NCc1ccccc1 | 0.8 µM·h | 400 nM | < 1 µM | – | – | – | No activity |
| COc1ccc(CN[C@@H](C(=O)NC2c3ccccc3C[C@H]2O)[C@H](O)[C@H](Cc2ccccc2)NC(=O)[C@@H](NC(=O)CCc2ccccc2O)C(C)(C)C)cc1 (stereo partly specified) | 11.8 µM·h | 1800 nM | – | 160 nM | 13 nM | – | – |
| COc1ccc(CN[C@@H](C(=O)N[C@@H]2c3ccccc3C[C@H]2O)[C@H](O)[C@H](Cc2ccccc2)NC(=O)OC(C)(C)C)cc1 | – | – | – | – | 65 nM | No activity | – |
| COc1ccc(CN[C@@H](C(=O)N[C@@H]2c3ccccc3C[C@H]2O)[C@H](O)[C@H](Cc2ccccc2)NC(=O)C(CC(N)=O)NC(=O)OCc2ccccc2)cc1 (stereo partly specified) | – | – | – | 1400 nM | 15 nM | – | – |
| CC(=O)NCc1ccc(CN[C@@H](C(=O)N[C@H]2c3ccccc3C[C@H]2O)[C@H](O)[C@H](Cc2ccccc2)NC(=O)OC(C)(C)C)cc1 | – | – | – | 2600 nM | 70 nM | – | – |
| COc1ccc(CN[C@@H](C(=O)NC2c3ccccc3C[C@H]2O)[C@H](O)[C@H](Cc2ccccc2)NC(=O)[C@@H](NC(=O)CSc2nnc(C)s2)C(C)(C)C)cc1 (stereo partly specified) | 60.3 µM·h | 20000 nM | 39 µM (≈ 29.7 µg/mL) | 178 nM | 8 nM | – | – |
| COc1ccc(CN[C@@H](C(=O)N[C@@H]2c3ccccc3C[C@H]2O)[C@H](O)[C@H](Cc2ccccc2)NC(=O)[C@@H](NC(=O)OC(C)(C)C)C(C)(C)C)cc1 | – | – | – | – | 210 nM | – | No activity |
| COc1ccc(CN[C@@H](C(=O)NC2c3ccccc3C[C@H]2O)[C@H](O)[C@H](Cc2ccccc2)NC(=O)[C@@H](NC(=O)CCc2ccc(OC)c(O)c2)C(C)(C)C)cc1 (stereo partly specified) | 0.2 µM·h | 250 nM | – | 88 nM | 7.7 nM | – | – |
| CC(C)(C)OC(=O)N[C@@H](Cc1ccccc1)[C@@H](O)[C@@H](NCc1ccc(CNC(=O)CCc2nc3ccccc3[nH]2)cc1)C(=O)NCc1ccccc1 | – | – | – | – | – | – | No activity |
| COc1ccc(CN[C@@H](C(=O)N[C@H]2c3ccccc3C[C@H]2O)[C@H](O)[C@H](Cc2ccccc2)NC(=O)[C@@H](NC(=O)Nc2cccc(OC)c2OC)C(C)(C)C)cc1 | – | – | – | 532 nM | 13 nM | – | – |
| CC(C)(C)OC(=O)N[C@@H](Cc1ccccc1)[C@@H](O)[C@@H](NCc1ccc(CNC(=O)CCc2nc3ccccc3[nH]2)cc1)C(=O)N[C@H]1c2ccccc2C[C@H]1O | – | – | – | 4400 nM | 41 nM | – | – |
| CC(C)(C)[C@H](NC(=O)OCc1ccccc1)C(=O)N[C@@H](Cc1ccccc1)[C@@H](O)[C@@H](NCc1ccc(OCCO)cc1)C(=O)N[C@H]1c2ccccc2C[C@H]1O | 5.9 µM·h | 2600 nM | 16.5 µM (≈ 12.4 µg/mL) | 155 nM | – | – | – |
| CCOc1ccc(CN[C@@H](C(=O)N[C@H]2c3ccccc3C[C@H]2O)[C@H](O)[C@H](Cc2ccccc2)NC(=O)[C@@H](NC(=O)OCc2ccccc2)C(C)(C)C)cc1 | 23.9 µM·h | 4300 nM | < 1 µM | 256 nM | – | – | – |
| COc1ccc(CN[C@@H](C(=O)N[C@@H]2c3ccccc3C[C@H]2O)[C@H](O)[C@H](Cc2ccccc2)NC(=O)C(CC(=O)O)NC(=O)OCc2ccccc2)cc1 (stereo partly specified) | – | – | – | – | 22 nM | – | No activity |
| COc1ccc(CN[C@@H](C(=O)N[C@H](C(=O)NCc2nc3ccccc3[nH]2)C(C)C)[C@H](O)[C@H](Cc2ccccc2)NC(=O)[C@@H](NC(=O)OCc2ccccc2)C(C)(C)C)cc1 | 0.6 µM·h | 200 nM | < 1 µM | 25 nM | 3.4 nM | – | – |
| COc1ccc(CN[C@@H](C(=O)NC(C(=O)NCc2nc3ccccc3[nH]2)c2ccccc2)[C@H](O)[C@H](Cc2ccccc2)NC(=O)OC(C)(C)C)cc1 (stereo partly specified) | – | – | – | 380 nM | 11 nM | – | – |
| CC(C)(C)OC(=O)N[C@@H](Cc1ccccc1)[C@@H](O)[C@@H](NCc1ccc(OCCO)cc1)C(=O)NCc1ccccc1 | – | – | – | – | – | – | No activity |
| CCC(C)C(NC(=O)OCc1ccccc1)C(=O)N[C@@H](Cc1ccccc1)[C@@H](O)[C@@H](NCc1ccc(OC)cc1)C(=O)N[C@@H]1c2ccccc2CC1O (stereo partly specified) | – | – | – | 1100 nM | 8.2 nM | – | – |
| COc1ccc(CN[C@@H](C(=O)N[C@H]2c3ccccc3C[C@H]2O)[C@H](O)[C@H](Cc2ccccc2)NC(=O)[C@@H](NC(=O)OCc2ccccc2)C(C)(C)C)cc1 | 82.5 µM·h | 16500 nM | < 1 µM | 254 nM | 9.5 nM | – | – |
